Laboratory results reported in ChEMBL document CHEMBL1145506, “Activation of inhibitors by sortase triggers irreversible modification of the active site” (J Biol Chem, 2007).
The source made the active and inactive calls. The calls are words filed in the database; no cut-off is given here.

B1: Sortase A (Staphylococcus aureus), Q9S446 (protein)
chain: MKKWTNRLMTIAGVVLILVAAYLFAKPHIDNYLHDKDKDEKIEQYDKNVKEQASKDKKQQAKPQIPKDKSKVAGYIEIPDADIKEPVYPGPATPEQLNRGVSFAEENESLDDQNISIAGHTFIDRPNYQFTNLKAAKKGSMVYFKVGNETRKYKMTSIRDVKPTDVGVLDEQKGKDKQLTLITCDDYNEKTGVWEKRKIFVATEVK

Assays:
[1] = target: T1, Sortase A (Staphylococcus aureus) (UniProt Q9S446); assay: Inhibition of Staphylococcus aureus sortase A at 10 ng
T1 sequence (whole entry): B1 chain
In short: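 Purified S. aureus SrtA (2 μM) preincubated with 10 ng compound in DMSO for 1 h at 25 °C. FRET substrate a-LPETG-d was then added to 2 μM in 5 mM CaCl2, 150 mM NaCl, 50 mM Tris-HCl pH 7.5, and incubated 24 h at 37 °C. Fluorescence read at ex 320/em 420 nm. Screened in duplicate; % inhibition = 100 − (well/plate positive-control mean ×100).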

Bacillus anthracis = assay: (§1) Inhibition of Bacillus anthracis sortase A; design: concentration or dose not given beside the values; conditions: concentration not given here
Papain (Carica papaya) = target: T2, Papain (Carica papaya) (UniProt P00784); assay: Inhibition of Carica papaya papain; design: concentration or dose not given beside the values; conditions: concentration not given here
T2 sequence (whole entry): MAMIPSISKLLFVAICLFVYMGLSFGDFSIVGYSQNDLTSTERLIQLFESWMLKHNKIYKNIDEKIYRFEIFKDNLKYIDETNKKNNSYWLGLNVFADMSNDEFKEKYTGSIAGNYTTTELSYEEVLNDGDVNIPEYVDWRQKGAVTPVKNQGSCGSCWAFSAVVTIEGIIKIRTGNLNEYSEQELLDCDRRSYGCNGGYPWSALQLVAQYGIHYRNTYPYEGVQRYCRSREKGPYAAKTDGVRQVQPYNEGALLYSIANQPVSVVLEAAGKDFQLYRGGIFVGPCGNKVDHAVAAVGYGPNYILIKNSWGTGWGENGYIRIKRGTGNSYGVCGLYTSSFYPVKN

Sortase A = target: T3, Sortase A (Staphylococcus aureus, UniProt Q9S446); assay: (§2) Inhibition of Staphylococcus aureus sortase A
T3 sequence (Q9S446 whole entry): B1 chain

[2] = Inhibition of Bacillus anthracis sortase C
[3] = Inhibition of Bacillus anthracis sortase B
[4] = as §1
[5] = target: T1, Sortase A (Staphylococcus aureus); assay: as §2
[6] = substrate: CN(C)CCC(=O)c1ccc(Cl)c(Cl)c1; conditions: Staphylococcus aureus; 200 uM
[7] = substrate: CN(C)CCC(=O)c1cccs1; conditions: Staphylococcus aureus; 50 uM

Row | Molecule | inhibition [1] | inhibition (Bacillus anthracis) | inhibition (Papain (Carica papaya)) | also measured
1 | CN(C)CCC(=O)c1cccc([N+](=O)[O-])c1 | 54.3% | 90.2% | 47.2% | 
2 | C=CC(=O)c1cccs1 |  |  |  | Ki (Sortase A): 69 µM
3 | CC1CCCN(CCC(=O)c2ccc(Br)cc2)C1 (stereo not given) | 56.9% | 83.7% | 33.8% | 
4 | CN(C)CCC(=O)c1ccc(S(C)(=O)=O)cc1 | 69.8% | 91.3% | 37.1% | 
5 | O=C(CCN1CCOCC1)c1ccc(Cl)cc1 | 84.4% | 90.6% | 50.4% | 
6 | CN(C)CCC(=O)c1ccc(Cl)c(Cl)c1 | 89.6% | 90.4% | 49.3% | IC50 [2]: 20 µM; IC50 [3]: 14 µM; IC50 (Sortase A): 15 µM; Ki (Sortase A): 15.7 µM
7 | Cc1ccc(C(=O)CCN2CCOCC2)cc1 | 56.9% | 88.9% | 31.2% | 
8 | CCOC(=O)N1CCN(CCC(=O)c2ccc(Br)cc2)CC1 | 80.2% | 90.7% | 48.5% | 
9 | CN(C)CCC(=O)c1cccs1 | 54.8% | 90.7% | 19.1% | IC50 [2]: 15 µM; IC50 [3]: 34 µM; IC50 [4]: 4.8 µM; IC50 (Sortase A): 47 µM; Ki (Sortase A): 93.2 µM
10 | C=CC(O)c1cccs1 (racemic) |  |  |  | Activity [5]: inactive
11 | O=C(CCNc1ccccc1)c1cccc([N+](=O)[O-])c1 | 66% | 87.3% | 34% | 
12 | O=C(CCN1CCOCC1)c1ccc(F)cc1 | 47.2% | 89.1% | 46.6% | 
13 | B1 |  |  |  | Km [6]: 5.91 µM; Vmax [6]: 58 s⁻¹; Km [7]: 5.8 µM; Vmax [7]: 88.8 s⁻¹
